# Results of several laboratories.
# Protocols differ between the studies behind these lines.
# PIK3CA: Phosphatidylinositol 4,5-bisphosphate 3-kinase catalytic subunit alpha isoform (PIK3CA, Homo sapiens, UniProt P42336)
# PIK3CB: Phosphatidylinositol 4,5-bisphosphate 3-kinase catalytic subunit beta isoform (PIK3CB, Homo sapiens, UniProt P42338)
# KDR: Vascular endothelial growth factor receptor 2 (KDR, Homo sapiens, UniProt P35968)
Structure (SMILES),target,observed,mode,technique,IC50
Cc1ccc(CN2C(=O)C(=Nc3c(C(C)C)cccc3C(C)C)c3ccccc32)cc1,PIK3CA,enzyme activity,inhibitor,ADP detection,319 nM
CN(C)C(=O)c1cc2cnc(Nc3ccc(-c4ccc5c(=O)cc(N6CCOCC6)oc5c4)cc3)nc2n1C1CCCC1,PIK3CA,enzyme activity,inhibitor,radiometric,5780 nM
CNC(=O)[C@H](Cc1c[nH]c2ccccc12)NC(=O)[C@@H](CC(=O)NO)CC(C)C,"Macrophage metalloelastase (MMP12, Homo sapiens, UniProt P39900)",enzyme activity,inhibitor,,0.328 nM
O=C(O)CC[C@H](NC(=O)N[C@@H](CCCCNC(=O)[C@H](Cc1ccc2ccccc2c1)NC(=O)[C@H]1CC[C@H](CNC(=O)CN2CCN(CC(=O)O)CCN(CC(=O)O)CCN(CC(=O)O)CC2)CC1)C(=O)O)C(=O)O,"Glutamate carboxypeptidase 2 (FOLH1, Homo sapiens, UniProt Q04609)",ligand displacement in cells,,radioligand,7.8 nM
Cc1nc2c(F)cc(-c3ccnc(Nc4ccc5c(=O)cc(N6CCOCC6)oc5c4)n3)cc2n1C(C)C,PIK3CA,enzyme activity,inhibitor,radiometric,2130 nM
O=C(CCc1ccc(Cl)cc1)N1C(=O)C(=Nc2ccc(Cl)cc2Br)c2ccccc21,PIK3CB,enzyme activity,inhibitor,ADP detection,810 nM
O=C(Nc1nnc(-c2ccc3c(c2)OCCO3)o1)c1ccc(C(=O)c2ccccc2)cc1,PIK3CA,enzyme activity,inhibitor,ADP detection,470 nM
O=[N+]([O-])c1cc(Br)c(O)c(C=NNc2ccc(Cl)cc2)c1,KDR,enzyme activity,inhibitor,ATP luminescence,7700 nM
O=C(O)[C@H]1O[C@@H](Oc2cc3oc(-c4ccc(O)cc4)cc(=O)c3c(O)c2O)[C@H](O)[C@@H](O)[C@@H]1O,KDR,enzyme activity,inhibitor,TR-FRET,8350 nM
Cc1c(N2CCOCC2)oc2c(-c3ccc(Nc4ncc5cc(C(=O)N(C)C)n(C6CCCC6)c5n4)cc3F)cccc2c1=O,PIK3CA,enzyme activity,inhibitor,radiometric,> 10000 nM
Cc1cccc(N=C2C(=O)Nc3ccccc32)c1,PIK3CB,enzyme activity,inhibitor,ADP detection,134 nM
O=[N+]([O-])c1cc(Br)c(O)c(C=NNc2ccc(C(F)(F)F)cc2)c1,KDR,enzyme activity,inhibitor,ATP luminescence,8950 nM
CN(C)C(=O)c1cc2cnc(Nc3cc(C(F)(F)F)c(-c4ccc5c(=O)cc(N6CCOCC6)oc5c4)cn3)nc2n1C1CCCC1,PIK3CA,enzyme activity,inhibitor,radiometric,> 10000 nM
O=[N+]([O-])c1cc(I)c(O)c(C=NNc2ccc(C(F)(F)F)cc2)c1,KDR,enzyme activity,inhibitor,ATP luminescence,4440 nM
COc1ccc(-c2oc3cc(Nc4ncc5cc(C(=O)N(C)C)n(C6CCCC6)c5n4)ccc3c(=O)c2F)cc1,PIK3CA,enzyme activity,inhibitor,radiometric,> 10000 nM
O=[N+]([O-])c1cc(I)c(O)c(C=NNc2ccc(Br)cc2)c1,KDR,enzyme activity,inhibitor,ATP luminescence,6520 nM
COc1cc(N=C2C(=O)N(Cc3ccccc3)c3ccccc32)cc(OC)c1,PIK3CA,enzyme activity,inhibitor,ADP detection,7.31 nM
CN(C)C(=O)c1cc2cnc(Nc3cc(C(=O)O)cc(-c4ccc5c(=O)cc(N6CCOCC6)oc5c4)c3)nc2n1C1CCCC1,PIK3CA,enzyme activity,inhibitor,radiometric,111 nM
CCc1ccc(N=C2C(=O)Nc3ccccc32)cc1,PIK3CB,enzyme activity,inhibitor,ADP detection,270 nM
CN(C)C(=O)c1cc2cnc(Nc3ccc4c(=O)cc(N5CCNCC5)oc4c3)nc2n1C1CCCC1,PIK3CA,enzyme activity,inhibitor,radiometric,> 10000 nM
O=C1C(=Nc2ccccc2I)c2ccccc2N1Cc1ccc(Br)cc1,PIK3CB,enzyme activity,inhibitor,ADP detection,435 nM
COc1ccc(-c2cc(=O)c3c(O)cc(O[C@@H]4O[C@H](CO[C@@H]5O[C@@H](C)[C@H](O)[C@@H](O)[C@H]5O)[C@@H](O)[C@H](O)[C@H]4O)cc3o2)cc1O,KDR,enzyme activity,inhibitor,TR-FRET,32700 nM
O=[N+]([O-])c1cc(I)c(O)c(C=NNc2ccccc2)c1,KDR,enzyme activity,inhibitor,ATP luminescence,4970 nM
O=C1C(=Nc2ccc(Cl)cc2)c2ccccc2N1Cc1cccc(Cl)c1,PIK3CA,enzyme activity,inhibitor,ADP detection,322 nM
O=[N+]([O-])c1ccc(O)c(C=NNc2ccc(C(F)(F)F)cc2)c1,KDR,enzyme activity,inhibitor,ATP luminescence,20700 nM
O=C1C(=Nc2ccc(Cl)cc2)c2ccccc2N1Cc1ccc([N+](=O)[O-])cc1,PIK3CB,enzyme activity,inhibitor,ADP detection,7.73 nM
CN(C)C(=O)c1cc2cnc(Nc3ccc(-c4cccc5c(=O)cc(N6CCOCC6)oc45)c(F)c3)nc2n1C1CCCC1,PIK3CA,enzyme activity,inhibitor,radiometric,182 nM
